The record followed here is ChEMBL document CHEMBL1765069, “Decahydroquinoline amides as highly selective CB2 agonists: role of selectivity on in vivo efficacy in a rodent model of analgesia” (Bioorg Med Chem Lett, 2011).

The structures appear in SMILES notation. A value given as a limit tells only on which side of the number the result lay.

For data set [1], the system named is Rattus norvegicus. Nature of the data set: Antiinflammatory activity in rat assessed as inhibition of complete Freund's adjuvant-induced paw withdrawal threshold at 30 mg/kg, sc after 60 mins (reference value: 11%). The data set is classed as functional. As to conditions: 1 h, route subcutaneous. An outline of the steps:
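Rat complete Freund's adjuvant hyperalgesia model. Compound was given subcutaneously at 10, 30 or 100 mpk. Paw withdrawal threshold was read at the 60 min timepoint and expressed as % reversal.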

The target of data set [2] is Cannabinoid receptor 1 (Rattus norvegicus, UniProt P20272). In words: Agonist activity at rat CB1 receptor expressed in CHOK1 cells assessed as inhibition of forskolin-induced cAMP production treated 15 mins before forskolin challenge measured after 1 hr by HTRF assay. It is filed as functional, cell-based, CHO-K1. An outline of the steps: (§1)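 CHO-K1 cells (1000 per well) expressing human or rat CB1 or CB2 were preincubated with compound for 15 min at room temperature. Forskolin was then added at its EC70 for 30 min at room temperature. cAMP was detected by HTRF (d2-cAMP plus anti-cAMP cryptate) after a final 1 h incubation at room temperature. Values are reported as IC50 with % Emax.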
Chain of Cannabinoid receptor 1 (Rattus norvegicus, UniProt P20272) (P20272 whole entry): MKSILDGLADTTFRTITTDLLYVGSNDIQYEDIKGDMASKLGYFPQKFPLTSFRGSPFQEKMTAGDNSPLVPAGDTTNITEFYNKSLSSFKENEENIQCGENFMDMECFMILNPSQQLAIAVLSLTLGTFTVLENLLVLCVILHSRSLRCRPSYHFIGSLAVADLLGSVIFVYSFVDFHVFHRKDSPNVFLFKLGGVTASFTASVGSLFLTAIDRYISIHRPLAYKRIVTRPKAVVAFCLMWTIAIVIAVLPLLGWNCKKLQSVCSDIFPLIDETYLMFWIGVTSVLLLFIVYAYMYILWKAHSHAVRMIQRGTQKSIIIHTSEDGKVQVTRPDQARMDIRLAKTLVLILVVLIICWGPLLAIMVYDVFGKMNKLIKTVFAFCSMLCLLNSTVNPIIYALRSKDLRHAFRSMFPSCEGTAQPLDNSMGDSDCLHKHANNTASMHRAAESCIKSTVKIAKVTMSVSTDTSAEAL

The subject of a further data set is Cerebrospinal fluid. Nature of the data set: Drug level in rat complete Freund's adjuvant-induced inflammation model cerebrospinal fluid at 30 mg/kg, sc. Particulars: in vivo, read-out: Drug uptake. More on the design: dose 30 mg/kg, route subcutaneous. The data set is classed as ADME, organism-based. An outline of the steps:
(§2)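 In the rat CFA hyperalgesia experiments, after 30 mpk subcutaneous dosing, compound levels (nM) were measured in plasma, brain homogenate and cerebrospinal fluid.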

Data set [3] concerns the target T1, Cannabinoid receptor 1 (Homo sapiens, UniProt P21554). In words: Agonist activity at human CB1 receptor expressed in CHOK1 cells assessed as inhibition of forskolin-induced cAMP production treated 15 mins before forskolin challenge measured after 1 hr by HTRF assay. It is filed as functional, cell-based, CHO-K1. In a few lines: as §1
The next data set has as its system Plasma. Nature of the data set: Drug level in rat complete Freund's adjuvant-induced inflammation model plasma at 30 mg/kg, sc. It is filed as ADME, organism-based. More on the design: dose 30 mg/kg, route subcutaneous. Particulars: in vivo, read-out: Drug uptake. In a few lines: as §2
Data set [4] addresses T2, Cannabinoid receptor 2 (Homo sapiens, UniProt P34972). Nature of the data set: Agonist activity at human CB2 receptor expressed in CHOK1 cells assessed as inhibition of forskolin-induced cAMP production treated 15 mins before forskolin challenge measured after 1 hr by HTRF assay relative to control. It is filed as functional, cell-based. Particulars: CHO-K1. An outline of the steps: (§3)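 CHO-K1 cells (1000 per well) expressing human or rat CB1 or CB2 were preincubated with compound at room temperature for 15 min. Forskolin at EC70 was then added for a further 30 min at room temperature. cAMP was read by HTRF (d2-cAMP plus anti-cAMP-cryptate, final 1 h at room temperature). IC50 and % Emax were reported.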

The subject of a further data set is Brain. Nature of the data set: Drug level in rat complete Freund's adjuvant-induced inflammation model brain at 30 mg/kg, sc. The data set is classed as ADME, organism-based. As to conditions: in vivo, read-out: Drug uptake. More on the design: dose 30 mg/kg, route subcutaneous. In a few lines: as §2
In data set [5] the target is T3, Cannabinoid receptor 2 (Rattus norvegicus, UniProt Q9QZN9).
T3 sequence (Q9QZN9 whole entry): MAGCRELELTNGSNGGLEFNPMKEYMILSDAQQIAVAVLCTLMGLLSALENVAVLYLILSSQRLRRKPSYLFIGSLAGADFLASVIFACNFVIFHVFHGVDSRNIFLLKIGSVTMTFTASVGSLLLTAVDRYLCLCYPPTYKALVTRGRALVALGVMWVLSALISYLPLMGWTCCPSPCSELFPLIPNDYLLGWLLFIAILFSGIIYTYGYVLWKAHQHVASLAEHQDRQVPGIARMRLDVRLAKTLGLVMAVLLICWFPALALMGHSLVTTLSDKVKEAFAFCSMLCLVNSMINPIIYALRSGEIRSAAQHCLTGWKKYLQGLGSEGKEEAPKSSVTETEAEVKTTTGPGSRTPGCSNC
In words: Agonist activity at rat CB2 receptor expressed in CHOK1 cells assessed as inhibition of forskolin-induced cAMP production treated 15 mins before forskolin challenge measured after 1 hr by HTRF assay. It is filed as functional, cell-based, CHO-K1. In a few lines:
as §1

The target in data set [6] is T4, Cannabinoid receptor 2 (Rattus norvegicus) (UniProt Q9QZN9).
T4 sequence (whole entry): T3 sequence (Q9QZN9 whole entry)
In words: Agonist activity at rat CB2 receptor expressed in CHOK1 cells assessed as inhibition of forskolin-induced cAMP production treated 15 mins before forskolin challenge measured after 1 hr by HTRF assay relative to control. The data set is classed as functional, cell-based. As to conditions: CHO-K1. An outline of the steps:
as §3

The target of data set [7] is T2, Cannabinoid receptor 2. Nature of the data set: Agonist activity at human CB2 receptor expressed in CHOK1 cells assessed as inhibition of forskolin-induced cAMP production treated 15 mins before forskolin challenge measured after 1 hr by HTRF assay. It is filed as functional, cell-based, CHO-K1. An outline of the steps: as §1
For data set [8], the target named is Cannabinoid receptor 1 (Rattus norvegicus) (UniProt P20272). Nature of the data set: Agonist activity at rat CB1 receptor expressed in CHOK1 cells assessed as inhibition of forskolin-induced cAMP production treated 15 mins before forskolin challenge measured after 1 hr by HTRF assay relative to control. Particulars: CHO-K1. It is filed as functional, cell-based. An outline of the steps:
as §3

The species named for data set [9] is Rattus norvegicus.
Data set [10] addresses T1, Cannabinoid receptor 1. Nature of the data set: Agonist activity at human CB1 receptor expressed in CHOK1 cells assessed as inhibition of forskolin-induced cAMP production treated 15 mins before forskolin challenge measured after 1 hr by HTRF assay relative to control. The data set is classed as functional, cell-based. As to conditions: CHO-K1. In a few lines: as §3

T2 sequence (P34972 whole entry): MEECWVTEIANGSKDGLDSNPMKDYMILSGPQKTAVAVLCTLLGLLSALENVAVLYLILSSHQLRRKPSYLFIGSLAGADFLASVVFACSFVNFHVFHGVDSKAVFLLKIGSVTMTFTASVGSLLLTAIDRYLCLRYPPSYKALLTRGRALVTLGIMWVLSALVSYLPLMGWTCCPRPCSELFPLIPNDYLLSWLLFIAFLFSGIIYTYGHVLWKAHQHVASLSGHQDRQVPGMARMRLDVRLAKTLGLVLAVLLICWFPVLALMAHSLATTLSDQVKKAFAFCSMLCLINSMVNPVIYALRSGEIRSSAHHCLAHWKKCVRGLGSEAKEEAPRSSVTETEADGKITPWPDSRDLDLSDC
T1 sequence (P21554 whole entry): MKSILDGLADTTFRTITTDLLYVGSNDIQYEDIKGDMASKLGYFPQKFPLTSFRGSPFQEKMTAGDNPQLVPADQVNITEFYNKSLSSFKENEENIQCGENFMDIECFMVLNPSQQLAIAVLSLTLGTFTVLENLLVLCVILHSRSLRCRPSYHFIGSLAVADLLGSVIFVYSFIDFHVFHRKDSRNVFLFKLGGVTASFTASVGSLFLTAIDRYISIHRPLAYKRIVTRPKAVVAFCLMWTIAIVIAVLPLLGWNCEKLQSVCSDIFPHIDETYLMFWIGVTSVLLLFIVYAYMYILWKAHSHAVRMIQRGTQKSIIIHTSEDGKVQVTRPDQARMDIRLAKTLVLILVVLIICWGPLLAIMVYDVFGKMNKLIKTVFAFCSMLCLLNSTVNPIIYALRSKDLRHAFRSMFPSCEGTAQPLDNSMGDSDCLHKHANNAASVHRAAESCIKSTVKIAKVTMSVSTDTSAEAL
Chain of Cannabinoid receptor 1 (Rattus norvegicus) (P20272 whole entry): as the sequence (P20272 whole entry) above

`CN1CCOC[C@H]1C(=O)N1CC[C@@](O)(c2ccccc2)[C@@H]2CCCC[C@@H]21`: in the data set on Rattus norvegicus [1], the inhibition in vivo at 30 mg/kg turned out to be 3.3%. For the same compound, the IC50 at Cannabinoid receptor 1 [2] was greater than 17000 nM; on Cannabinoid receptor 1 [3], greater than 17000 nM; on Cannabinoid receptor 2 [5] it was 81 nM; on Cannabinoid receptor 2 [7], 16 nM. Besides, the concentration in the data set on Cerebrospinal fluid was determined as 1.5 µM; in the data set with Plasma, 6.6 µM; in the data set with Brain, 9.8 µM. Moreover, the Emax at Cannabinoid receptor 2 [4] was determined as 101%; in [6], 98%; in data set [8], 8%; on Cannabinoid receptor 1 [10], 11%. Moreover, the Papp in the data set filed under Rattus norvegicus [9] stood at 39 ×10⁻⁶ cm/s.
